Source: PubChem
Shown are actives, neighbours in structure and some others; about 0.55% of the full set was active somewhere.
V1R ag counter = activates human V1a receptor in oxytocin agonist counter-screen; CHO-V1R cells, Fluo-8 calcium fluorescence, agonist mode; 0% DMSO, 100% 3 nM vasopressin; activation, % at 3 µM; actives 0.25% (n = 320,000); AID 2797;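 active means activation above the mean activation of all tested compounds plus 3 SD, per screening run, cut at about 20% in these data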;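 further: signal is peak over basal fluorescence ratio across a 100 second FLIPR read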
Target sequence (P37288 whole entry, looked up): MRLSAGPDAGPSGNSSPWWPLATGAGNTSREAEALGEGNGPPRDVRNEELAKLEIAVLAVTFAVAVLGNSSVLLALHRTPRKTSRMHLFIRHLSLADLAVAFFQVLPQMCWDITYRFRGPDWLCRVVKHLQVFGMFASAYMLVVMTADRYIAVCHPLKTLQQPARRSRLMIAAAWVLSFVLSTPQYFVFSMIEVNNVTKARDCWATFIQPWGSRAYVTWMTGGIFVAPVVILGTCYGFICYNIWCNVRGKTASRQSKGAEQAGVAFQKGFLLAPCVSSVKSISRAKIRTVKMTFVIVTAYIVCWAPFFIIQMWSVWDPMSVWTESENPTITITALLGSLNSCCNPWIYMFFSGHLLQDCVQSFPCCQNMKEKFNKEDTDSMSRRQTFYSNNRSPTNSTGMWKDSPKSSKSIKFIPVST
TRPN1 ag = activates the zebrafish TRPN1 channel; HEK293 zebrafish TRPN1-YFP, Fluo-8 calcium fluorescence; 100% = response to 87 µM carbachol; activation, % at 3 µM; actives 0.18% (n = 220,000); AID 1424;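 active means activation above its plate's cutoff, the mean activation of test wells on that plate plus 3 SD, cut at about 19% in these data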
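System: zebrafish TRPN1-YFP in HEK293 cells / Dosing: 3 µM single point / Timing: dye loading 1 h at 37 °C, then 30 min room temperature / Signal: Fluo-8 calcium fluorescence, excitation 470-495 nm, emission 515-575 nm / Read-out basis: percent activation from peak over basal fluorescence ratio, control-normalized / Control set: high carbachol 87 µM, low DMSO alone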
TRPML3 agonist = agonists of human TRPML3 channel; HEK293 TRPML3-YFP, Fluo-8 calcium fluorescence; 100% = the carbachol control signal; activation, % at 3 µM; actives 0.29% (n = 220,000); AID 1448;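 active means activation above its plate's cutoff, the mean activation of the plate's test wells plus 3 SD, cut at about 12% in these data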
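Material: HEK293 cells stably carrying human TRPML3-YFP; compound dosing: single dose, 3 µM final nominal compound, 0.3% DMSO final; incubation: 1-h 37 °C dye load, 5-s basal, 120-s post-compound reads; technique: Fluo-8 intracellular calcium fluorescence, excitation 470-495 nm, emission 515-575 nm; read-out basis: percent activation from peak-to-basal fluorescence ratio, scaled between DMSO and carbachol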
OXTR potentiator = potentiates the human oxytocin receptor response; CHO-OTR cells, Fluo-8 calcium fluorescence, potentiator mode; 0% = oxytocin EC15, 100% = EC100; actives 0.061% (n = 320,000); activation, % at 3 µM; AID 2445;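 active means activation above that plate's cutoff, the mean activation of tested compounds plus 3 SD, cut at about 6.6% in these data, passing the limit was not always enough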
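Assay system: CHO cell line stably expressing human OTR. Reagent: EC15 oxytocin agonist. Dosing: single dose, 3.0 µM nominal final compound concentration. Timing: compound 6 min at room temperature before oxytocin, 100 s read. Signal: kinetic Fluo-8 calcium fluorescence. Controls: oxytocin EC15 low and EC100 high.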
OXTR agonist = activates the human oxytocin receptor | P30559 | CHO-OTR cells, Fluo-8 calcium fluorescence; normalized: DMSO 0%, oxytocin 100% | activation, % at 3 µM | actives 0.32% (n = 320,000) | AID 2435;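 active means activation above the mean of all tested compounds plus 3 SD, cutoff set per screening run, cut at about 20% in these data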;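 further: peak over basal fluorescence ratio from a 100 s FLIPR kinetic read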
Each line names hits and unclear results; the compound was inactive in the other large screens.

COC(=O)c1cc(S(=O)(=O)NCCc2ccc(SC)cc2)c[nH]1	none (no result: TRPN1 ag, TRPML3 agonist)
CCCN1C(=O)/C(=C/c2c(N3CCNC(=O)C3CC(=O)OC)nc3c(C)cccn3c2=O)SC1=S (stereo unspecified)	TRPN1 ag 31 (no result: V1R ag counter, OXTR potentiator, OXTR agonist)
CCCc1nc2ccccc2c(=O)n1-c1ccc(C(=O)OCC)cc1	none
COc1cc(C(=O)NNC(=S)NC(=O)c2ccc3c(c2)OCO3)cc(OC)c1OC	none
O=C1NC(=O)C(CC(=O)N(Cc2ccco2)C2(C(=O)NC3CCCC3)CCCCC2)N1 (stereo unspecified)	none
COCCCn1c(=NC(=O)c2ccccc2)c(C#N)cc2c(=O)n3cccc(C)c3nc21	TRPN1 ag 37, TRPML3 agonist 25
Cc1ccc(NC(=S)NNc2ncc(C(F)(F)F)cc2Cl)c(C)c1	none
CC(NC(=O)COc1ccc(-c2nnco2)cc1)c1ccc(Cl)cc1Cl (stereo unspecified)	none
CN(C)CCCNS(=O)(=O)c1ccc(N2CCC(c3ccc(Cl)cc3)=N2)cc1	OXTR agonist 20
Cn1cc([N+](=O)[O-])c(C(=O)Nc2nc(-c3ccc(Cl)cc3)cs2)n1	V1R ag counter 36, OXTR agonist 32
CC(OC(=O)CCCN=C1NS(=O)(=O)c2ccccc21)C(=O)c1ccccc1 (stereo unspecified)	V1R ag counter 34, OXTR agonist 36 (no result: TRPN1 ag, TRPML3 agonist)
N=C1/C(=C\c2coc3ccccc3c2=O)C(=O)N=C2SC(c3ccncc3)=NN12	V1R ag counter 98, TRPN1 ag 61, TRPML3 agonist 34, OXTR agonist 92
COc1cc(/C=C(\C#N)c2nc3ccccc3o2)ccc1O	V1R ag counter 24, TRPN1 ag 66, TRPML3 agonist 16, OXTR agonist 30
COc1ccc(C(=O)NNC(=S)NC(=O)C(C)(C)C)cc1	V1R ag counter 81, TRPN1 ag 41, TRPML3 agonist 17, OXTR agonist 78
COc1ccc(OCC(O)Cn2c(=N)n(Cc3ccccc3)c3ccccc32)cc1 (stereo unspecified)	none
CSCCC(NC(=O)c1ccc(Cl)c([N+](=O)[O-])c1)C(=O)N1CCN(C/C=C/c2ccccc2)CC1 (stereo unspecified)	none (no result: TRPN1 ag, TRPML3 agonist)
Cc1cc(-c2ccc(C(C)C)c(S(=O)(=O)Nc3cc(C)on3)c2)on1	none (no result: TRPN1 ag, TRPML3 agonist)
N#CC(C#N)=C1C=C2C=C(N3CCCCCC3)CCC2CC1 (stereo unspecified)	TRPN1 ag 891, TRPML3 agonist 366 (no result: V1R ag counter, OXTR potentiator, OXTR agonist)
CC(C)c1ccc(CNCCCSc2ncccn2)cc1	none (no result: TRPN1 ag, TRPML3 agonist)
CC(C)c1c(C(=O)N/N=C/c2ccc(C(F)(F)F)cc2)nnn1-c1nonc1N	V1R ag counter 79, OXTR agonist 66 (no result: TRPN1 ag, TRPML3 agonist)
O=C(NCc1nnc(SCC(=O)N2CCOCC2)o1)c1cccs1	none
COc1ccccc1CC(=O)Nc1ccc([N+](=O)[O-])cc1O	TRPN1 ag 21
CC(=O)Nc1ccc(Sc2ncccc2C(=O)Nc2cc(Cl)cc(Cl)c2)cn1	none
Cc1ccccc1-n1nc(C)c(N=O)c1N	none
O=c1c2cc(NC(=S)NCCN3CCCCCC3)ccc2nc2n1CCCCC2	none
COc1cc(/C=C/C(=O)OCC(=O)c2ccc(OC(F)F)cc2)ccc1O	V1R ag counter 21, OXTR agonist 34 (no result: TRPN1 ag, TRPML3 agonist)
Cc1ccc(CNC(=O)c2cccnc2Sc2cccc(Cl)c2)cc1	none
Cc1cc(C)n(-c2nc(Nc3ccccc3)nc(-n3nc(C)cc3C)n2)n1	none
O=S(=O)(Nc1ccc(F)cc1)c1ccc(S(=O)(=O)N2CCOCC2)cc1	V1R ag counter 22, OXTR agonist 27 (no result: TRPN1 ag, TRPML3 agonist)
COC(=O)c1ccc(NC(=O)c2ccc3c(c2)NC(=O)C2CCCN32)cc1 (stereo unspecified)	none (no result: TRPN1 ag, TRPML3 agonist)
CCOC(=O)/C(C#N)=C/Nc1ccccc1NS(=O)(=O)c1ccc(C)c(C)c1	none
N=C1/C(=C/c2coc3ccccc3c2=O)C(=O)N=C2SC(c3ccco3)=NN12	none
COc1cc(C(=O)NC(=S)NNC(=O)c2cnccn2)cc(OC)c1OC	none
O=c1cc(Nc2ccc3c(c2)OCCO3)[nH]c(=O)n1C1CCCCC1	none
CN(C)/C=N/NC(=O)c1ccc(Cl)cc1	TRPN1 ag 34, TRPML3 agonist 46
CC[n+]1c(/C=C2\Sc3ccccc3N2C)ccc2cccc(C)c21	TRPN1 ag 42, TRPML3 agonist 18 (no result: V1R ag counter, OXTR potentiator, OXTR agonist)
CC1CC(C)CN(C(=O)Nc2ccccc2F)C1 (stereo unspecified)	none
CCc1[nH]nc2c1C(c1ccc(Br)s1)C(C#N)=C(N)O2 (stereo unspecified)	none
CCCCNC(=O)CCn1c(=O)c2ccccc2n(Cc2ccc(Cl)cc2)c1=O	OXTR potentiator 15
CCC(C)Oc1nc(C)cc(C)c1S(=O)(=O)c1ccccc1C (stereo unspecified)	TRPML3 agonist 42
CCOc1ccccc1N(CC(=O)N1CCOCC1)S(=O)(=O)c1ccccc1	TRPML3 agonist 182
COc1ccc(C(=O)NNC(=S)NC(=O)c2cc(-c3ccccc3)nc3ccccc23)cc1	V1R ag counter 28, TRPN1 ag 22, OXTR agonist 35
CCN1/C(=C/c2ccc3cc(C)ccc3[n+]2CC)Sc2cc(C)c(C)cc21	TRPN1 ag 49, TRPML3 agonist 20 (no result: V1R ag counter, OXTR potentiator, OXTR agonist)
CC1(C)CC[C@]2(C(=O)O)CC[C@]3(C)C(=CC[C@@H]4[C@@]5(C)CC[C@H](O[C@@H]6O[C@H](C(=O)O)[C@@H](O)[C@H](O[C@@H]7OC[C@H](O)[C@H](O)[C@H]7O)[C@H]6O)C(C)(C)[C@@H]5CC[C@]43C)[C@@H]2C1	V1R ag counter 108, OXTR agonist 56 (no result: TRPN1 ag, TRPML3 agonist)
COc1cccc(-c2c(C(=O)N/N=C/c3cccs3)nnn2-c2nonc2N)c1	V1R ag counter 28, OXTR agonist 21 (no result: TRPN1 ag, TRPML3 agonist)
O=C(COc1ccc(-c2nnco2)cc1)NCc1ccccc1Cl	none
CC(NC(=O)c1ccc(Cl)cc1Cl)C(c1ccccc1)N1CCOCC1 (stereo unspecified)	none
CCN1/C(=C/c2ccc3cc(C)ccc3[n+]2CC)Sc2ccccc21	V1R ag counter 32, TRPN1 ag 83, TRPML3 agonist 30, OXTR agonist 30
CC(=O)N1CC(C(=O)Nc2ccc3c(c2)OCO3)Oc2ccccc21 (stereo unspecified)	none (no result: TRPN1 ag, TRPML3 agonist)
CCOC(=O)C1=NN(C(=O)c2cccc(Br)c2)C(O)(C(C)(C)C)C1 (stereo unspecified)	OXTR agonist 20
O=C(Nc1ccccc1)N1CCC(c2nc(-c3ccc(S(=O)(=O)N4CCOCC4)cc3)no2)CC1	none
Cc1ccc(/C=N/NC(=O)c2nnn(-c3nonc3N)c2-c2cccs2)cc1	V1R ag counter 42, OXTR agonist 56 (no result: TRPN1 ag, TRPML3 agonist)
Cn1nc(C(=O)Nc2ccc(S(=O)(=O)N3CCOCC3)cc2)c2ccccc2c1=O	none
COc1cc(/C=C2\CC/C(=C\c3ccc(OCCO)c(OC)c3)C2=O)ccc1OCCO	V1R ag counter 43, TRPN1 ag 50, TRPML3 agonist 27, OXTR agonist 30
